The source of these data is ChEMBL document CHEMBL4422632, “Design of Novel Inhibitors of Human Thymidine Phosphorylase: Synthesis, Enzyme Inhibition, in Vitro Toxicity, and Impact on Human Glioblastoma Cancer” (J Med Chem, 2019).

A short description of data set [1]: Cytotoxicity against human U87MG cells assessed as cell viability at 1000 uM after 72 hrs by MTT assay relative to control. It counts as cell-based, U-87MG ATCC. Particulars: read-out: Activity. A digest of the protocol: (§1)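 Cells grown in DMEM with 10% FBS at 37 °C, 5% CO₂; seeded 2 x 10³ cells/well, adhered 24 h, then exposed 72 h. MTT: 1 mg/mL for 3 h, formazan in DMSO, absorbance 595 nm. NRU: neutral red 25 µg/mL in serum-free medium for 3 h, desorbed in ethanol:acetic acid:water. Viability as % of untreated control; mean ± SEM of three to five independent experiments in triplicate.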
A general note: Formazan colour is commonly taken as a measure of viable cells.

A short description of data set [2]: AUC (0 to infinity) in CF1 mouse at 50 mg/kg, ip by non-compartmental analysis. The class given is ADME, organism-based. The arrangement: dose 50 mg/kg, time infinity, route intraperitoneal. Particulars: in vivo. Put shortly: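 Male CF1 mice received a single ip injection of 50 mg/kg in 0.9% saline; 3 animals per time point, killed 0.03, 0.08, 0.25, 0.5, 1 and 2 h after dosing; blood collected in heparin tubes.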

The nature of data set [3]: Cytotoxicity against human HaCaT cells assessed as cell viability at 50 uM after 72 hrs by neutral red uptake-based assay relative to control. As to conditions: read-out: Activity. A digest of the protocol: as §1
Data set [4] in a line: Cytotoxicity against African green monkey Vero cells assessed as cell viability at 50 uM after 72 hrs by MTT assay relative to control. The class given is cell-based. Particulars: chlorocebus sabaeus, read-out: Activity. A digest of the protocol:
as §1

Data set [5] in a line: Cytotoxicity against human U87MG cells assessed as cell viability at 1000 uM after 72 hrs by neutral red uptake-based assay relative to control. Set-up: species or system U-87MG ATCC. As to conditions: read-out: Activity. Put shortly:
(§2)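 Cells kept in DMEM with 10% heat-inactivated FBS, 1% penicillin-streptomycin and 0.1% fungizone at 37 °C, 5% CO₂. U-87 MG seeded at 2 x 10^3 cells/well, RAW 264.7 at 5 x 10^2, adhered 24 h, then exposed 72 h. MTT: 1 mg/mL for 3 h, formazan in DMSO, A595. NRU: 25 μg/mL dye, 3 h, ethanol:acetic acid:water desorb. Untreated wells = 100%; three to five independent experiments in triplicate.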

Data set [6] can be described thus: Cytotoxicity against African green monkey Vero cells assessed as cell viability at 100 uM after 72 hrs by neutral red uptake-based assay relative to control. Particulars: chlorocebus sabaeus, read-out: Activity. Put shortly: as §1
Data set [7] in a line: Cytotoxicity against human U87MG cells assessed as cell viability at 50 uM after 72 hrs by MTT assay relative to control. The class given is cell-based, U-87MG ATCC. As to conditions: read-out: Activity. Put shortly: as §2

Consider `O=c1[nH]c(CNC(CO)CO)c(I)c(=O)[nH]1`, for which the viability at 72 h, 1000 µM in data set [1] was 83%; in data set [5], 72%. In data set [2], this molecule yielded an AUC of 17400 ng·h/mL. Also, the figures for the viability at 72 h, 50 µM in data set [3], in data set [4] and in data set [7] were 110%, 97% and 97%, respectively. Moreover, the viability at 72 h, 100 µM in data set [6] turned out to be 108%.

Usually AUC stands for concentration integrated over time.
